The results in this text go back to ChEMBL document CHEMBL1127442, “Triazolinone biphenylsulfonamide derivatives as orally active angiotensin II antagonists with potent AT1 receptor affinity and enhanced AT2 affinity” (J Med Chem, 1994).

pIC50: −log10 of the molar value.

The term pIC50 denotes −log10 of the IC50, conventionally taken in molar units. High values mean a small IC50, low ones a large IC50.

Assay [1] concerns the target T1, Type-1 angiotensin II receptor (Oryctolagus cuniculus, UniProt P34976).
T1 sequence (P34976 whole entry): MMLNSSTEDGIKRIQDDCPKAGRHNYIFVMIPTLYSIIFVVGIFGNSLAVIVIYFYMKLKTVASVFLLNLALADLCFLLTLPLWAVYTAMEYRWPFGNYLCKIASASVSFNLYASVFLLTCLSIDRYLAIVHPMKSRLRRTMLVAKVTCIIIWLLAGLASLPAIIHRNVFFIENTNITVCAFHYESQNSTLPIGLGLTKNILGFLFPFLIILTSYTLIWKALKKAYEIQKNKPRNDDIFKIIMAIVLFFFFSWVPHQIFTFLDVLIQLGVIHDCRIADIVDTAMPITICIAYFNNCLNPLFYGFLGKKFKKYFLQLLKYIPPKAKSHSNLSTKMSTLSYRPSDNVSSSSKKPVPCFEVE
Put plainly: In vitro inhibitory activity against angiotensin II rabbit aorta AT1 receptor using radioligand [125I]-Sar Ile-AII. The class given is tissue-based.

The target in assay [2] is T2, Type-2 angiotensin II receptor (Rattus norvegicus, UniProt P35351).
T2 sequence (P35351 whole entry): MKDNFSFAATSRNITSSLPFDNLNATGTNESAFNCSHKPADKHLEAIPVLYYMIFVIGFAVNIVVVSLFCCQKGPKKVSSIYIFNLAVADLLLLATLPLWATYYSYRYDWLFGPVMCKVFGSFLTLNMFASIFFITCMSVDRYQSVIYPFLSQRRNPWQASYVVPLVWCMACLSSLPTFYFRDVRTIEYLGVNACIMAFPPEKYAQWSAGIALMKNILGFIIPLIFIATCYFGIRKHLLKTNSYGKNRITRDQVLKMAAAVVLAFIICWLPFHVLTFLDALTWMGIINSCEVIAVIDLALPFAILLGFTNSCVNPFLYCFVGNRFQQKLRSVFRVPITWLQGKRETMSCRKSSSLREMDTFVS
The assay is described as follows: In vitro inhibitory activity against angiotensin II rat midbrain AT2 receptor using radioligand [125I]-Sar Ile-AII. In outline:
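Dithiothreitol ([…]) was added to the assay mixture to abolish residual AT1 binding. Tubes were run in duplicate, and IC50 came from nonlinear regression of displacement curves.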

Turning to `CCCCc1nn(-c2ccccc2C(F)(F)F)c(=O)n1Cc1ccc(-c2ccccc2S(=O)(=O)NC(=O)C2CC2C)cc1` (centres undefined), the pIC50 was 9.25 in assay [1] and 6.92 in assay [2].

With `CCCCc1nn(-c2ccccc2C(F)(F)F)c(=O)n1Cc1ccc(-c2ccccc2S(=O)(=O)NC(=O)C(C)(C)C)cc1`, the pIC50 was 8.89 in assay [1] and 6.80 in assay [2].

Turning to `CCCCc1nn(-c2ccccc2C(F)(F)F)c(=O)n1Cc1ccc(-c2ccccc2S(=O)(=O)NS(=O)(=O)C(C)C)cc1`, the pIC50 was 9.80 in assay [1] and 5.44 in assay [2].

As for `CCCCc1nn(-c2ccccc2Cl)c(=O)n1Cc1ccc(-c2ccccc2S(=O)(=O)NC(=O)C(F)(F)F)cc1`, the pIC50 in assay [2] is 6.35.

Take `CCCCc1nn(-c2ccccc2C(F)(F)F)c(=O)n1Cc1ccc(-c2ccccc2S(=O)(=O)NC(=O)c2ccccc2Cc2ccccc2)cc1`: the pIC50 was 9.09 in assay [1] and 6.72 in assay [2].

In assay [2], `CCCCc1nn(-c2ccccc2Cl)c(=O)n1Cc1ccc(-c2ccccc2S(=O)(=O)NC(C)(C)C)cc1` had a pIC50 of 4.96.

Turning to `CCCCc1nn(-c2ccccc2C(F)(F)F)c(=O)n1Cc1ccc(-c2ccccc2S(=O)(=O)NC(=O)c2cc(Cl)ccc2Cl)cc1`, the pIC50 in assay [1] is 9.32; in assay [2], 7.59.

For the compound `CCCCc1nn(-c2ccccc2C(F)(F)F)c(=O)n1Cc1ccc(-c2ccccc2S(=O)(=O)NC(=O)C2CCCCC2)cc1`, the pIC50 is 9.82 in assay [1] and 6.80 in assay [2].

As to `CCCCc1nn(-c2ccccc2C(F)(F)F)c(=O)n1Cc1ccc(-c2ccccc2S(=O)(=O)NC(=O)c2cc3ccccc3s2)cc1`, the pIC50 is 9.51 in assay [1] and 6.37 in assay [2].

For the compound `CCCCc1nn(-c2ccccc2C(F)(F)F)c(=O)n1Cc1ccc(-c2ccccc2S(=O)(=O)NC(=O)c2ccc(Cl)cc2)cc1`, the pIC50 in assay [1] was 8.92; in assay [2], 6.28.

For `CCCCc1nn(-c2ccccc2C(F)(F)F)c(=O)n1Cc1ccc(-c2ccccc2S(=O)(=O)Nc2nc3ccccc3o2)cc1`, the values for the pIC50 in assay [1] and in assay [2] were 8.28 and 6.15, respectively.

On to `CCCCCCCC(=O)NS(=O)(=O)c1ccccc1-c1ccc(Cn2c(CCCC)nn(-c3ccccc3C(F)(F)F)c2=O)cc1`, for which the pIC50 is 8.54 in assay [1] and 6.35 in assay [2].

As to `CCCCc1nn(-c2ccccc2C(F)(F)F)c(=O)n1Cc1ccc(-c2ccccc2S(=O)(=O)NC(=O)CCOC)cc1`, the pIC50 in assay [1] was 8.70; in assay [2], 6.57.

`CCCCc1nn(-c2ccccc2C(F)(F)F)c(=O)n1Cc1ccc(-c2ccccc2S(=O)(=O)NC(=O)c2ccoc2)cc1`: the pIC50 in assay [1] was 8.41; in assay [2], 6.15.

In the case of `CCCCc1nn(-c2ccccc2C(F)(F)F)c(=O)n1Cc1ccc(-c2ccccc2S(=O)(=O)NC(=O)c2ccc(C#N)cc2)cc1`, the pIC50 in assay [1] was 9.12; in assay [2] it was 6.40.

Take `CCCCc1nn(-c2ccccc2C(F)(F)F)c(=O)n1Cc1ccc(-c2ccccc2S(=O)(=O)NC(=O)c2cccnc2Cl)cc1`: the figures for the pIC50 in assay [1] and in assay [2] were 9.00 and 6.28, respectively.

For the compound `CCCCc1nn(-c2c(Cl)cccc2Cl)c(=O)n1Cc1ccc(-c2ccccc2S(=O)(=O)NC(=O)c2ccccc2)cc1`, the pIC50 was 8.59 in assay [1] and 6.30 in assay [2].

In the case of `CCCCc1nn(-c2ccccc2C(F)(F)F)c(=O)n1Cc1ccc(-c2ccccc2S(=O)(=O)NC(=O)C2SCCS2)cc1`, the pIC50 was 9.46 in assay [1] and 7.46 in assay [2].

Regarding `CCCCc1nn(-c2ccccc2C(F)(F)F)c(=O)n1Cc1ccc(-c2ccccc2S(=O)(=O)Nc2ccc([N+](=O)[O-])cc2)cc1`, the pIC50 in assay [1] is 7.11; in assay [2] it was 5.28.

For the compound `CCCCc1nn(-c2ccccc2C(F)(F)F)c(=O)n1Cc1ccc(-c2ccccc2S(=O)(=O)NC(=O)c2c(C)cccc2C)cc1`, the pIC50 in assay [1] was 8.23; in assay [2], 6.72.

On to `CCCc1nn(-c2ccccc2C(F)(F)F)c(=O)n1Cc1ccc(-c2ccccc2S(=O)(=O)NC(=O)C2CC2)cc1`, for which the pIC50 was 7.74 in assay [1] and 6.39 in assay [2].

Regarding `CCCCc1nn(-c2ccccc2Cl)c(=O)n1Cc1ccc(-c2ccccc2S(=O)(=O)NC(=O)c2ccccc2)cc1`, the pIC50 in assay [1] is 8.85; in assay [2], 6.23.

On to `CCCCc1nn(-c2ccccc2C(F)(F)F)c(=O)n1Cc1ccc(-c2ccccc2S(=O)(=O)NC(=O)C2CCCCCC2)cc1`, for which the pIC50 is 9.52 in assay [1] and 6.57 in assay [2].

`CCCCc1nn(-c2ccccc2C(F)(F)F)c(=O)n1Cc1ccc(-c2ccccc2-c2nnn[nH]2)cc1`: the pIC50 in assay [1] was 9.11; in assay [2] it was 4.64.

Turning to `CCCCc1nn(-c2ccccc2C(F)(F)F)c(=O)n1Cc1ccc(-c2ccccc2S(=O)(=O)NC(=O)c2ccc(F)cc2)cc1`, the pIC50 in assay [1] is 9.17; in assay [2], 6.30.

As for `CCCCc1nn(-c2ccccc2C(F)(F)F)c(=O)n1Cc1ccc(-c2ccccc2S(=O)(=O)NC(=O)c2ccc(C(F)(F)F)cc2)cc1`, the pIC50 was 8.42 in assay [1] and 5.85 in assay [2].

`CC1CC1Cc1nn(-c2ccccc2C(F)(F)F)c(=O)n1Cc1ccc(-c2ccccc2S(=O)(=O)NC(=O)c2ccccc2)cc1` (centres undefined): the pIC50 was 8.24 in assay [1] and 6.30 in assay [2].

As for `CCCCc1nn(-c2ccccc2C(F)(F)F)c(=O)n1Cc1ccc(-c2ccccc2S(=O)(=O)NC(=O)NC(C)(C)C)cc1`, the pIC50 in assay [1] is 8.59; in assay [2], 6.89.

On to `CCCCc1nn(-c2ccccc2C(F)(F)F)c(=O)n1Cc1ccc(-c2ccccc2S(=O)(=O)NC(=O)c2cccc(Cl)c2Cl)cc1`, for which the pIC50 was 9.14 in assay [1] and 6.11 in assay [2].

Regarding `CCCCc1nn(-c2ccccc2C(F)(F)F)c(=O)n1Cc1ccc(-c2ccccc2S(=O)(=O)NC(=O)c2cccn2C)cc1`, the pIC50 was 8.80 in assay [1] and 6.30 in assay [2].

Consider `CCCCc1nn(-c2ccccc2C(F)(F)F)c(=O)n1Cc1ccc(-c2ccccc2S(=O)(=O)NC(=O)C(F)(F)F)cc1`, for which the values for the pIC50 in assay [1] and in assay [2] were 9.10 and 6.40, respectively.

As to `CCCCc1nn(-c2ccccc2C(F)(F)F)c(=O)n1Cc1ccc(-c2ccccc2S(=O)(=O)NC(=O)C2CCC2)cc1`, the pIC50 was 9.08 in assay [1] and 7.00 in assay [2].

Regarding `CCCCc1nn(-c2ccccc2C(F)(F)F)c(=O)n1Cc1ccc(-c2ccccc2S(=O)(=O)NC(=O)c2cc(C)oc2C)cc1`, the pIC50 in assay [1] is 9.00; in assay [2] it was 6.51.

For the compound `CCCCc1nn(-c2ccccc2C(F)(F)F)c(=O)n1Cc1ccc(-c2ccccc2S(=O)(=O)NC(=O)c2sccc2C)cc1`, the figures for the pIC50 in assay [1] and in assay [2] were 9.09 and 7.10, respectively.

Take `CCCCc1nn(-c2ccccc2C(F)(F)F)c(=O)n1Cc1ccc(-c2ccccc2S(=O)(=O)NC(=O)C2(C)SCCS2)cc1`: the pIC50 in assay [1] was 9.66; in assay [2], 7.10.

On to `CCCCc1nn(-c2ccccc2C(F)(F)F)c(=O)n1Cc1ccc(-c2ccccc2S(=O)(=O)NC(=O)C2(C)CC2)cc1`, for which the pIC50 in assay [1] was 9.10; in assay [2], 7.12.

Turning to `CCCCc1nn(-c2ccccc2C(F)(F)F)c(=O)n1Cc1ccc(-c2ccccc2S(=O)(=O)NC(=O)c2ccc(Cl)s2)cc1`, the pIC50 in assay [1] was 8.89; in assay [2] it was 6.59.

On to `CCCCc1nn(-c2ccccc2C(F)(F)F)c(=O)n1Cc1ccc(-c2ccccc2S(=O)(=O)NC(=O)c2occ(Cl)c2Cl)cc1`, for which the pIC50 in assay [1] was 9.72; in assay [2], 7.60.

As to `CCCCc1nn(-c2ccccc2C(F)(F)F)c(=O)n1Cc1ccc(-c2ccccc2S(=O)(=O)NC(=O)c2ccccc2-c2ccccc2)cc1`, the pIC50 in assay [1] was 9.22; in assay [2], 6.48.

`CCCCc1nn(-c2ccccc2C(F)(F)F)c(=O)n1Cc1ccc(-c2ccccc2S(=O)(=O)NC(=O)C2(C)CC2(Cl)Cl)cc1` (centres undefined): the pIC50 in assay [1] was 9.43; in assay [2], 6.92.

For the compound `CCCCc1nn(-c2ccccc2C(F)(F)F)c(=O)n1Cc1ccc(-c2ccccc2S(=O)(=O)NC(=O)c2cccc(Cl)c2)cc1`, the pIC50 is 8.62 in assay [1] and 6.82 in assay [2].

With `CCCCc1nn(-c2ccccc2C(F)(F)F)c(=O)n1Cc1ccc(-c2ccccc2S(=O)(=O)NC(=O)c2ccsc2)cc1`, the pIC50 in assay [1] was 8.30; in assay [2], 6.52.

With `CCCCc1nn(-c2ccccc2C(F)(F)F)c(=O)n1Cc1ccc(-c2ccccc2S(=O)(=O)NC(=O)COCC)cc1`, the pIC50 was 9.12 in assay [1] and 6.42 in assay [2].

As for `CCCCc1nn(-c2ccccc2C(F)(F)F)c(=O)n1Cc1ccc(-c2ccccc2S(=O)(=O)NC(=O)CCC2CCCC2)cc1`, the values for the pIC50 in assay [1] and in assay [2] were 8.92 and 6.14, respectively.

In turn, `CCCCc1nn(-c2ccccc2C(F)(F)F)c(=O)n1Cc1ccc(-c2ccccc2S(=O)(=O)NC(=O)c2cc3ccccc3o2)cc1.CCOCC` had a pIC50 in assay [1] of 9.77.

In assay [2], `CCCCc1nc(Cl)c(C(=O)O)n1Cc1ccc(-c2ccccc2-c2nn[nH]n2)cc1` [CARBOXYLIC ACID METABOLITE] gave a pIC50 of less than 4.30.

In assay [2], `CCCCc1nn(-c2ccccc2Cl)c(=O)n1Cc1ccc(-c2ccccc2S(=O)(=O)NC(C)=O)cc1` had a pIC50 of less than 6.00.
